In paper PMC5115981 (Cancer chemotherapy and pharmacology, 2016):
Several values for one entry are separate records, joined by “and”; a condition that tells them apart may be missing. Identical values can stand only once.

Tests used:
mice = assay: Single dose IV toxicity study in mice; format: in vivo, mouse; conditions: single IV dose 4 mg/kg
Method in brief: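 Male and female heterozygous Foxn1nu/Foxn1+ mice, 5 per group, fasted overnight. Single 4 mg/kg IV tail-vein dose from a 0.4 mg/mL solution in 10% Solutol HS15 in sterile water (0.01 ml/g), alongside vehicle-treated mice. Body weights and clinical signs followed over 14 days, then necropsy for gross pathology. The dose tested was capped by maximum solubility.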

[1] = Single dose pharmacokinetics in mice; format: in vivo, mouse
Method in brief: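 Fasted female heterozygous Foxn1nu/Foxn1+ mice, 3 per time point (5–1440 min), received a single dose by one of three routes: 4.0 mg/kg in 10% Solutol HS IV via tail vein; the same formulation by oral gavage; or 30 mg/kg PO in 1% CMC suspension. Vehicle controls were taken at 5 and 1440 min. Sampling: cardiac-puncture EDTA plasma, tissues including brain, and metabolic-cage urine. Analysis by LC-MS/MS with a deuterated internal standard. Group means underwent non-compartmental analysis; […].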

[2] = female, heterozygous Foxn1nu/Foxn1+, mouse, brain, iv, 4 mg/kg
[3] = female, heterozygous Foxn1nu/Foxn1+, mouse, brain, po, 4 mg/kg
[4] = female, heterozygous Foxn1nu/Foxn1+, mouse, brain, po, 30 mg/kg
[5] = female, heterozygous Foxn1nu/Foxn1+, mouse, kidney, iv, 4 mg/kg
[6] = female, heterozygous Foxn1nu/Foxn1+, mouse, kidney, po, 4 mg/kg
[7] = female, heterozygous Foxn1nu/Foxn1+, mouse, kidney, po, 30 mg/kg
[8] = female, heterozygous Foxn1nu/Foxn1+, mouse, liver, iv, 4 mg/kg
[9] = female, heterozygous Foxn1nu/Foxn1+, mouse, liver, po, 4 mg/kg
[10] = female, heterozygous Foxn1nu/Foxn1+, mouse, liver, po, 30 mg/kg
[11] = female, heterozygous Foxn1nu/Foxn1+, mouse, lung, iv, 4 mg/kg
[12] = female, heterozygous Foxn1nu/Foxn1+, mouse, lung, po, 4 mg/kg
[13] = female, heterozygous Foxn1nu/Foxn1+, mouse, lung, po, 30 mg/kg
[14] = female, heterozygous Foxn1nu/Foxn1+, mouse, muscle, iv, 4 mg/kg
[15] = female, heterozygous Foxn1nu/Foxn1+, mouse, muscle, po, 30 mg/kg
[16] = female, heterozygous Foxn1nu/Foxn1+, mouse, plasma, iv, 4 mg/kg
[17] = female, heterozygous Foxn1nu/Foxn1+, mouse, plasma, po, 4 mg/kg
[18] = female, heterozygous Foxn1nu/Foxn1+, mouse, plasma, po, 30 mg/kg
[19] = female, heterozygous Foxn1nu/Foxn1+, mouse, red blood cells (RBC), iv, 4 mg/kg
[20] = female, heterozygous Foxn1nu/Foxn1+, mouse, red blood cells, po, 4 mg/kg
[21] = female, heterozygous Foxn1nu/Foxn1+, mouse, skeletal muscle, po, 4 mg/kg

Question: Which “clinical appearance after single dose” value (mice; male and female mice, 14 day observation, 4 mg/kg) does the source give for `COc1ccc(C2=Nn3c(nnc3-c3cc(-c4ccc(Cl)cc4)n[nH]3)SC2C)cc1` (stereo not shown) [UPCDC-10205, 3-(3-(4-chlorophenyl)-1H-pyrazole-5-yl)-6-(4-methoxyphenyl)-7-methyl-7H-[1,2,4]triazolo[3,4-b][1,3,4]thiadiazine] here?
Answer: not toxic

Question: What about the “gross pathology upon necropsy after single dose” value (mice; necropsy after 14 day observation) of the same compound?
Answer: no gross pathology was detected

Question: What about the “body weight after single dose” value (mice; within first 24 h after injection) of the same compound?
Answer: no apparent weight loss

Question: And the AUC(0-t) [1, 2]?
Answer: 1730 ng·h/mL

Question: And the Tmax [1, 2]?
Answer: 15 min

Question: And the Cmax ([1]; female, heterozygous Foxn1nu/Foxn1+, mouse, brain, iv, 4 mg/kg, mice, IV 4 mg/kg in 10% Solutol HS, brain)?
Answer: 1640 ng/mL

Question: And the AUC(0-t) [1, 3]?
Answer: 30 ng·h/mL

Question: And the Tmax [1, 3]?
Answer: 60 min

Question: And the Cmax ([1]; female, heterozygous Foxn1nu/Foxn1+, mouse, brain, po, 4 mg/kg, mice, PO 4 mg/kg in 10% Solutol HS, brain)?
Answer: 15.4 ng/mL

Question: And the AUC(0-t) [1, 4]?
Answer: 33.4 ng·h/mL

Question: And the Tmax [1, 4]?
Answer: 5 min

Question: And the Cmax ([1]; female, heterozygous Foxn1nu/Foxn1+, mouse, brain, po, 30 mg/kg, mice, PO 30 mg/kg suspension in 1% CMC, brain)?
Answer: 49 ng/mL

Question: What about the AUC(0-t) [1, 5] of the same compound?
Answer: 3240 ng·h/mL

Question: And the Tmax [1, 5]?
Answer: 5 min

Question: What about the Cmax ([1]; female, heterozygous Foxn1nu/Foxn1+, mouse, kidney, iv, 4 mg/kg, mice, IV 4 mg/kg in 10% Solutol HS, kidney) of the same compound?
Answer: 4620 ng/mL

Question: And the AUC(0-t) [1, 6]?
Answer: 428 ng·h/mL

Question: What about the Tmax [1, 6] of the same compound?
Answer: 30 min

Question: What about the Cmax ([1]; female, heterozygous Foxn1nu/Foxn1+, mouse, kidney, po, 4 mg/kg, mice, PO 4 mg/kg in 10% Solutol HS, kidney) of the same compound?
Answer: 308 ng/mL

Question: What about the AUC(0-t) [1, 7] of the same compound?
Answer: 272 ng·h/mL

Question: What about the Tmax [1, 7] of the same compound?
Answer: 5 min

Question: What about the Cmax ([1]; female, heterozygous Foxn1nu/Foxn1+, mouse, kidney, po, 30 mg/kg, mice, PO 30 mg/kg suspension in 1% CMC, kidney) of the same compound?
Answer: 404 ng/mL

Question: And the AUC(0-t) [1, 8]?
Answer: 1470 ng·h/mL

Question: And the Tmax [1, 8]?
Answer: 30 min

Question: And the Cmax ([1]; female, heterozygous Foxn1nu/Foxn1+, mouse, liver, iv, 4 mg/kg, mice, IV 4 mg/kg in 10% Solutol HS, liver)?
Answer: 2780 ng/mL

Question: And the AUC(0-t) [1, 9]?
Answer: 300 ng·h/mL

Question: What about the Tmax [1, 9] of the same compound?
Answer: 5 min

Question: What about the Cmax ([1]; female, heterozygous Foxn1nu/Foxn1+, mouse, liver, po, 4 mg/kg, mice, PO 4 mg/kg in 10% Solutol HS, liver) of the same compound?
Answer: 220 ng/mL

Question: What about the AUC(0-t) [1, 10] of the same compound?
Answer: 542 ng·h/mL

Question: What about the Tmax [1, 10] of the same compound?
Answer: 5 min

Question: What about the Cmax ([1]; female, heterozygous Foxn1nu/Foxn1+, mouse, liver, po, 30 mg/kg, mice, PO 30 mg/kg suspension in 1% CMC, liver) of the same compound?
Answer: 564 ng/mL

Question: And the AUC(0-t) [1, 11]?
Answer: 2680 ng·h/mL

Question: What about the Tmax [1, 11] of the same compound?
Answer: 5 min

Question: What about the Cmax ([1]; female, heterozygous Foxn1nu/Foxn1+, mouse, lung, iv, 4 mg/kg, mice, IV 4 mg/kg in 10% Solutol HS, lung) of the same compound?
Answer: 4490 ng/mL

Question: What about the AUC(0-t) [1, 12] of the same compound?
Answer: 630 ng·h/mL

Question: What about the Tmax [1, 12] of the same compound?
Answer: 4.98 min

Question: And the Cmax ([1]; female, heterozygous Foxn1nu/Foxn1+, mouse, lung, po, 4 mg/kg, mice, PO 4 mg/kg in 10% Solutol HS, lung)?
Answer: 414 ng/mL

Question: What about the AUC(0-t) [1, 13] of the same compound?
Answer: 186 ng·h/mL

Question: And the Tmax [1, 13]?
Answer: 5 min

Question: What about the Cmax ([1]; female, heterozygous Foxn1nu/Foxn1+, mouse, lung, po, 30 mg/kg, mice, PO 30 mg/kg suspension in 1% CMC, lung) of the same compound?
Answer: 331 ng/mL

Question: What about the AUC(0-t) [1, 14] of the same compound?
Answer: 1630 ng·h/mL

Question: And the Tmax [1, 14]?
Answer: 15 min

Question: What about the Cmax ([1]; female, heterozygous Foxn1nu/Foxn1+, mouse, muscle, iv, 4 mg/kg, mice, IV 4 mg/kg in 10% Solutol HS, muscle) of the same compound?
Answer: 1900 ng/mL

Question: What about the Cmax ([1]; female, heterozygous Foxn1nu/Foxn1+, mouse, muscle, po, 4 mg/kg, mice, PO 4 mg/kg in 10% Solutol HS, muscle) of the same compound?
Answer: 51.2 ng/mL

Question: What about the AUC(0-t) [1, 15] of the same compound?
Answer: 140 ng·h/mL

Question: What about the Tmax [1, 15] of the same compound?
Answer: 5 min

Question: What about the Cmax ([1]; female, heterozygous Foxn1nu/Foxn1+, mouse, muscle, po, 30 mg/kg, mice, PO 30 mg/kg suspension in 1% CMC, muscle) of the same compound?
Answer: 189 ng/mL

Question: What about the AUC(0-inf) [1, 16] of the same compound?
Answer: 1020 ng·h/mL

Question: What about the AUC(0-t) [1, 16] of the same compound?
Answer: 1020 ng·h/mL

Question: What about the Tmax [1, 16] of the same compound?
Answer: 5 min

Question: And the half-life [1, 16]?
Answer: 36 min

Question: And the Cmax ([1]; female, heterozygous Foxn1nu/Foxn1+, mouse, plasma, iv, 4 mg/kg, mice, IV 4 mg/kg in 10% Solutol HS, plasma)?
Answer: 1710 ng/mL

Question: And the Vd ([1]; female, heterozygous Foxn1nu/Foxn1+, mouse, plasma, iv, 4 mg/kg, Vd, mice, IV 4 mg/kg, plasma)?
Answer: 3.4 L/kg

Question: What about the Vd ([1]; female, heterozygous Foxn1nu/Foxn1+, mouse, plasma, iv, 4 mg/kg, Vss, mice, IV 4 mg/kg, plasma) of the same compound?
Answer: 2 L/kg

Question: And the clearance ([1]; female, heterozygous Foxn1nu/Foxn1+, mouse, plasma, iv, 4 mg/kg, clearance, mice, IV 4 mg/kg, plasma)?
Answer: 65.2 mL/min/kg

Question: What about the bioavailability ([1]; female, heterozygous Foxn1nu/Foxn1+, mouse, plasma, oral, 30 mg/kg) of the same compound?
Answer: 0.3%

Question: What about the AUC(0-t) [1, 17] of the same compound?
Answer: 52.1 ng·h/mL

Question: What about the Tmax [1, 17] of the same compound?
Answer: 30 min

Question: And the half-life [1, 17]?
Answer: 48 min

Question: And the Cmax ([1]; female, heterozygous Foxn1nu/Foxn1+, mouse, plasma, po, 4 mg/kg, mice, PO 4 mg/kg in 10% Solutol HS, plasma)?
Answer: 35 ng/mL

Question: And the AUC(0-t) [1, 18]?
Answer: 25.7 ng·h/mL

Question: What about the Tmax [1, 18] of the same compound?
Answer: 60 min

Question: What about the half-life [1, 18] of the same compound?
Answer: 204 min

Question: And the Cmax ([1]; female, heterozygous Foxn1nu/Foxn1+, mouse, plasma, po, 30 mg/kg, mice, PO 30 mg/kg suspension in 1% CMC, plasma)?
Answer: 6.7 ng/mL

Question: And the AUC(0-t) [1, 19]?
Answer: 556 ng·h/mL

Question: What about the Tmax [1, 19] of the same compound?
Answer: 5 min

Question: What about the Cmax ([1]; female, heterozygous Foxn1nu/Foxn1+, mouse, red blood cells (RBC), iv, 4 mg/kg, mice, IV 4 mg/kg in 10% Solutol HS, RBC) of the same compound?
Answer: 980 ng/mL

Question: And the Cmax ([1]; female, heterozygous Foxn1nu/Foxn1+, mouse, red blood cells (RBC), po, 4 mg/kg, mice, PO 4 mg/kg in 10% Solutol HS, RBC)?
Answer: 16 ng/mL

Question: And the AUC(0-t) [1, 20]?
Answer: 23.5 ng·h/mL

Question: And the Tmax [1, 20]?
Answer: 30 min

Question: What about the AUC(0-t) [1, 21] of the same compound?
Answer: 91.4 ng·h/mL

Question: And the Tmax [1, 21]?
Answer: 60 min

Question: And the “level in pooled urine as % of the total amount administered” value ([1]; mice, IV 4 mg/kg, 0-6 h collection)?
Answer: 0.0011%

Question: And the “level in pooled urine as % of the total amount administered” value ([1]; mice, IV 4 mg/kg, 6-24 h collection)?
Answer: 0.0010%

Question: And the clearance ([1]; mice, IV 4 mg/kg, plasma, 4 mg/kg)?
Answer: 65 mL/min/kg

Question: What about the “peak plasma concentration after IV dosing” value ([1]; mice, IV 4 mg/kg, 4 mg/kg) of the same compound?
Answer: 1.7 µg/mL and 4.0 µM

Question: What about the “plasma level by the 6 h time point” value ([1]; mice, IV 4 mg/kg, LLQ 1 ng/mL) of the same compound?
Answer: below the lower limit of quantitation

Question: What about the “%F (oral bioavailability, using AUC0-t)” value ([1]; mice, PO 4 mg/kg in 10% Solutol HS vs IV 4 mg/kg, plasma, 4 mg/kg) of the same compound?
Answer: 5.1%

Question: And the “level in pooled urine as % of the total dose” value ([1]; mice, PO 4 mg/kg, 0-6 h)?
Answer: 0.0077%

Question: And the urine concentration ([1]; mice, PO 4 mg/kg, 6-24 h)?
Answer: below the LLQ

Question: And the “time of Cmax after administration” value ([1]; mice, PO 4 mg/kg, plasma)?
Answer: 0.5 h

Question: And the “plasma concentrations after the 2 h time point” value ([1]; mice, PO 4 mg/kg, LLQ 1 ng/mL)?
Answer: below the LLQ

Question: And the “time of Cmax after administration” value ([1]; mice, PO 30 mg/kg in 1% CMC suspension, plasma)?
Answer: 1.0 h

Question: And the urine concentration ([1]; mice, PO 30 mg/kg in 1% CMC, all urine samples)?
Answer: below the LLQ

Question: What about the “amount excreted in urine” value ([1]; mice, renal excretion) of the same compound?
Answer: < 0.1 % of dose

Question: And the tissue distribution ([1]; mice, tissue levels compared with plasma)?
Answer: extensive tissue distribution
